According to ChEMBL document CHEMBL3352778, “HDX reveals unique fragment ligands for the vitamin D receptor” (Bioorg Med Chem Lett, 2014):
Activity calls are given as the source filed them. No cut-off for these calls is given here.

Experiments:
[1] = species on record: Homo sapiens; experiment: Agonist activity at human full length Flag-tagged RXR/His-tagged VDR assessed as ability to recruit coactivator DRIP205 up to 500 uM by Alphascreen assay
Outline: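 AlphaScreen proximity assay of the RXR–VDR complex run in agonist mode, i.e. without any added VDR agonist. Read-out is the proximity signal produced when coactivator peptide DRIP205 is recruited to the VDR–RXR complex. Fragments were tested at concentrations up to 500 µM.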

[2] = Antagonist activity at human full length Flag-tagged RXR/His-tagged VDR by Alphascreen assay
Outline: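 Antagonist-mode AlphaScreen assay: a non-secosteroidal VDR agonist was added to form the VDR/RXR/DRIP205 complex. Fragments were then added at 10 doses spanning 0.025–500 µM. Dissociation of the complex was quantified as loss of proximity signal on a multilabel reader, and dose–response curves were fitted.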

SMILES | Activity [1] | IC50 [2] [µM]
O=C1CC=C(c2ccccc2)O1 | inactive | 440
Oc1coc(-c2ccccc2)c1 | inactive | 14.2
Oc1cc(-c2ccc(Cl)cc2)no1 | inactive | 67.1
O=C1CCCC=C(Cl)N1c1ccccc1 | inactive | 6.98
Oc1csc2ccccc12 | inactive | 6.83
CCn1c(O)cc(C)cc1=O | inactive | 1.01
Nc1ccc2c(c1)N=C(O)CN2 | inactive | 5.37
CCC1CCCCN1CC(=O)c1cccs1 (stereo unspecified) | inactive | 20
O=C(O)/C=C(/c1ccccc1)c1cccs1 | inactive | 16.7
Cn1c(=O)c2nc(-c3cccc(O)c3O)nnc2n(C)c1=O | inactive | 0.194
Oc1cnn(-c2ccccc2)c1Cl | inactive | 43.2
O=C(O)C1CSC=C(c2ccccc2)N1 (stereo unspecified) | inactive | 2.77
OC(c1ccc(-c2cccs2)cc1)(C(F)(F)F)C(F)(F)F | inactive | 1.3
